This is a sample that favours compounds with a hit; in the whole collection about 8.9% have one here.
Dynein cargo inh – dynein cargo transport inhibition; z-score, hits read low; 3617.4 mouse cells, GR-EGFP nuclear translocation imaging; test concentration mostly 20 µM; stimulated with dexamethasone, 1 µM; hits give low values; actives 0.47% (n = 220,000);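 active = plate z-score of nuclear minus cytoplasmic receptor signal below a set negative limit, without overly bright fluorescence or cell loss, cut at about -3.5 in these data, passing the limit was not always enough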;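 note: z-score of nuclear minus cytoplasmic ring GR-EGFP intensity difference per well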
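Schedule: 48 h induction, then 1 h compound, then 30 min agonist, 37 °C. Buffer or medium: tetracycline-free induction medium containing charcoal-stripped FBS. Reagent: 1.0 µM final dexamethasone stimulus. Evaluation: nuclear versus cytoplasmic GR-EGFP signal, averaged per well. Signal: high-content fluorescence imaging after fixation.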
MT stabilizer – microtubule stabilization, imaging screen | HeLa tubulin immunostaining HCS, 24 h; share of cells brighter than vehicle mean+2SD | % tubulin-high responders, % at 10 µM | actives 0.83% (n = 200,000);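 active = plate Z-score above 3 for both tubulin-high and condensed-nucleus cell shares, with cell loss under 80%, at 10 µM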;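 note: anti alpha tubulin signal scored within the nucleus-defined area of each cell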
b-catenin transl – beta-catenin nuclear translocation modulation; HeLa beta-catenin nuclear translocation, immunofluorescence imaging; nuclear translocation activity, % at 5 µM; actives 0.3% (n = 190,000); AID 1665;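 active = nuclear translocation activity above 50% at 5 µM, with a well cell count of 50 or more; inconclusive = wells under 50 cells across six images, flagged as toxic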;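 note: per-cell ratio of nuclear to cytoplasmic median beta-catenin stain intensity; plate controls were DMSO negative control for no effect and GSK-3 inhibitor IX positive control for full effect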
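Technique: fluorescence imaging of beta-catenin antibody stain plus DAPI / Material: human HeLa cell line / Incubation: compound treatment 24 h, 37°C, 5% CO2 / Read-out basis: % activation of per-cell nuclear versus cytoplasmic median beta-catenin signal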
L major viab – inhibitors of Leishmania major promastigote growth; inhibition, % at 10 µM; AID 1063; Leishmania major promastigotes, resazurin fluorescence viability; actives 9% (n = 200,000); in the data active = inhibition above about 50%;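 note: promastigotes grown with compound for 44 hours at 28 °C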
HSV replic up – increases HSV replication in cells. maximum fold increase. HSV replication augmentation in cells, fold increase. AID 1956. actives 0.005% (n = 220,000); in the data active = maximum fold increase above about 1.5; inconclusive = no clear call, values can overlap the other calls; tested in PC3 cells
An asterisk follows results filed as active; i = inactive; u = inconclusive; x = no result shown.

SMILES	Dynein cargo inh	MT stabilizer	b-catenin transl	L major viab	HSV replic up
COc1ccc2[nH]c(=O)c(CN(C3CCCCC3)C(c3nnnn3Cc3ccco3)C(C)C)cc2c1 (centres undefined)	-2.77	7.3	-2.4	65.4*	x
COc1ccc(NC(=O)CCC(=O)N(Cc2ccc(OC)c(OC)c2)c2nccs2)cc1	0.732	2.9	3.1	54.3*	i
CCc1cc(-c2[nH]ncc2-c2ccc3c(c2)OCO3)c(O)cc1O	-1.16	4.4	-0.3	-2.0	x
CCOC(=O)NC(C(Cl)(Cl)Cl)S(=O)(=O)c1ccccc1 (centres undefined)	-0.563	x	1.3	x	i
CC(C)(C)c1ccccc1OCCN1CCCC1	1.29	3.3	-2.2	89.7*	i
NC1=NC(=O)C(Cc2ccccc2)S1 (centres undefined)	-0.00941	0.6	0.6	-11.0	i
O=C(CSCc1ccc(Cl)cc1)NN=C1CCCC1	-0.334	2.2	x	-3.5	i
Cc1ccc(S(=O)(=O)/N=C(\N)Nc2nc(C)c3ccccc3n2)cc1	-0.439	6.6	-0.4	2.1	i
CCCCOC(=O)C1=C(C)Nc2ncnn2C1c1ccc(OCC)c(OC)c1 (centres undefined)	-0.125	2.7	0.1	26.2	i
CCOC(=O)C1=C(C)N=C2SC(C)C(=O)N2C1/C=C/c1ccccc1OC (centres undefined)	-0.263	3.0	1.3	-2.9	x
O=C(c1ccccc1)N1CCN2C(=O)c3ccccc3C12c1ccc(Cl)cc1 (centres undefined)	-0.64	2.2	1.4	75.7*	i
Cc1ccccc1NC(=O)CN1C(=S)NC(C)(C)CC1C (centres undefined)	0.422	2.4	-0.2	52.7*	i
CCCCN(CC)CCNC(=O)c1cc2c(=O)n(C)c3ccccc3c2n1C	0.0802	8.9	-6.5	77.4*	i
Cc1ccc(NC(=O)Nc2ccc(S(N)(=O)=O)cc2)cc1	-0.0066	2.5	2.1	-0.4	i
Cn1c(COc2cccc3ccccc23)nnc1SCC(=O)OC1CCCCC1	-0.842	x	-0.5	x	i
Oc1ccc(/C=N/Nc2nc(N3CCCC3)nc(N3CCCC3)n2)cc1O	-1.47	2.1	0.2	2.6	i
O=C(Nc1cccc(C(F)(F)F)c1)C1CCCN1S(=O)(=O)c1cccc2cccnc12 (centres undefined)	-0.327	4.6	x	83.5*	i
COc1cc2c(C(=O)N3CCCc4ccccc43)cn(C)c(=O)c2cc1OC	0.554	2.5	x	-4.0	i
COc1ccc(C2=CC(=O)CC(c3ccc(F)cc3)C2)cn1 (centres undefined)	x	x	x	x	i
CN(C)c1ccccc1C(=O)c1ccccc1N(C)C	-0.0236	54.9*	17.1	-5.9	i
CN1CCN(S(=O)(=O)c2ccc(-c3ccccc3)cc2)CC1	-1.04	2.2	x	86.2*	i
CCCCOC(=O)c1[nH]c2c(c1C)C(=O)CC(c1cc(OC)c(OC)c(OC)c1)C2 (centres undefined)	0.395	5.8	-0.8	3.4	i
CCOC(=O)N1CCc2c(sc(NC(=O)c3ccc(Cl)s3)c2C(N)=O)C1	-1.92	4.9	2.3	82.0*	i
O=C(/C=C/c1c(F)cccc1Cl)NCc1ccco1	0.154	3.8	-2.8	-3.9	i
COc1ccc(C2SCCN2S(=O)(=O)c2ccccc2)cc1 (centres undefined)	-0.37	3.1	0.0	9.7	i
SMILES	Dynein cargo inh	MT stabilizer	b-catenin transl	L major viab	HSV replic up
COC(=O)N1CCN(CCc2ccccc2)CC1	-1.42	5.3	-1.5	96.9*	i
O=C(CNC(=O)c1ccccc1)N/N=C/c1ccccc1Cl	-0.669	2.3	-6.2	31.0	i
N#Cc1c(NC(=O)c2ccc(-c3ccccc3[N+](=O)[O-])o2)sc2c1CCCC2	0.332	1.2	-0.9	3.5	i
O=C(c1cnn2c(C(F)(F)F)cc(-c3ccc4c(c3)OCO4)nc12)N1CCCCC1	1.13	5.2	-0.2	99.1*	i
Cc1ccc(-c2csc3nc(C(C)C)oc(=O)c23)c(C)c1	2.04	x	-0.5	x	i
CCOC(=O)N1CCN(S(=O)(=O)c2cc(C)c(C)cc2C)CC1	0.983	2.6	3.0	0.0	i
Cc1cccc(C(=O)Oc2ccc(/C=N/NC(=O)Cc3ccc([N+](=O)[O-])cc3)cc2)c1	3.4	3.0	x	50.4*	i
Cc1ccc(Cn2nc(-c3ccccc3)nc2-c2ccccc2)cc1	-0.499	2.1	x	25.6	x
Cc1ccc(NC(=O)CSc2nn(-c3ccccc3)c(=S)s2)cc1S(=O)(=O)N(C)C	-1.11	3.5	-2.7	77.4*	i
COc1ccc(CCNC(=O)CSc2ccc(Br)cc2)cc1OC	-0.996	1.7	0.3	-2.5	i
COc1cccc2cc(C(C)N(CCCN3CCOCC3)C(=S)Nc3ccccc3C)oc12 (centres undefined)	-0.782	2.9	-1.1	40.4	i
CC(=O)NC(CC(=O)NC12CC3CC(CC(C3)C1)C2)c1ccccc1 (centres undefined)	2.27	3.7	x	62.9*	i
O=C(CCl)N(c1ccccc1)C1CCCCC1	-0.87	3.8	2.6	88.6*	i
O=C(CNc1ccccc1)N/N=C/c1ccc([N+](=O)[O-])o1	0.179	2.2	x	100.0*	x
c1ccc2c(c1)NC1(CCCC1)n1c-2nc2ccccc21	-1.51	8.6	-1.4	43.7	i
COc1cccc(N/C(SCc2ccccc2C)=C(/C#N)C(=O)NCc2cccs2)c1	-0.21	3.8	1.2	3.5	i
C=CCSc1nnc(NC(=O)Cn2cnc3c2c(=O)n(C)c(=O)n3C)s1	-0.139	6.1	-5.1	-3.6	i
COc1ccc(CNc2ccc(S(N)(=O)=O)cc2)cc1	-1.15	4.0	-0.3	-5.4	i
CN(C)CCNC(=O)c1cc2c(s1)-c1ccccc1OC2	-0.724	1.7	x	91.3*	i
Clc1ccc(NNc2ccnc3cc(Cl)ccc23)cc1	-0.545	3.2	3.6	4.6	i
Cc1ccc(-c2cc3nc(-c4ccccc4)cc(N4CCC5(CC4)OCCO5)n3n2)cc1	0.657	3.0	1.1	55.9*	i
CCC(C)NCCCCOc1ccc(Br)cc1 (centres undefined)	-3.41	5.3	-1.1	94.4*	i
COc1ccc(CC(=O)NC(=S)NNC(=O)COc2c(C)cccc2C)cc1	0.577	4.7	-2.0	-4.1	i
CCOc1ccc(Cl)cc1S(=O)(=O)N1CCN(c2ccc(C)c(C)c2)CC1	-0.569	7.6	-1.7	89.0*	i
COc1ccc(/C=N/OCC(=O)NC(c2ccccc2)c2ccccc2)c(OC)c1	2.57	3.5	-3.0	99.8*	i
Cc1[nH]c2ccccc2c1/C=C/C(=O)c1ccncc1	-0.268	x	-0.2	x	i
